# pIC50: −log10 of the molar value. Activity calls are given as the source filed them. No cut-off for these calls is given here.
# What was measured:
# [1] = system: Salmonella typhimurium; test: Mutagenicity in Salmonella typhimurium by Ames II test in presence of liver S9 fraction; format: toxicity, organism-based; conditions: salmonella enterica subsp. enterica serovar typhimurium
# [2] = system: Salmonella typhimurium; test: Mutagenicity in Salmonella typhimurium by Ames II test in absence of liver S9 fraction; format: toxicity, organism-based; conditions: salmonella enterica subsp. enterica serovar typhimurium
# [3] = Permeability across human Caco2 cells; format: ADME, cell-based; conditions: for Papp: Caco-2, read-out: permeability
# Procedure, shortened: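 Permeation is measured across a Caco2 cell monolayer and reported in 10⁻⁷ cm·s⁻¹.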
# [4] = (§1) Metabolic stability in human liver microsomes assessed as compound metabolism after 20 mins incubation in presence of 1 mM NADPH; format: ADME; conditions: liver microsomes, read-out: Drug metabolism
# Procedure, shortened: (§2)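 Hepatic microsomal fractions are incubated with compound for 20 min with 1 mM NADPH. Result is reported as % metabolized, i.e. 100 minus % unchanged compound.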
# [5] = system: Rattus norvegicus; test: Ex vivo inhibition of platelet aggregation in po dosed Sprague-Dawley rat after 2 hrs; format: functional
# Procedure, shortened: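 Oral gavage in male Sprague−Dawley rats (250−300 g, 6 per batch), vehicle 5% glucose water with 5% Cremophor and 3% glycofurol. Blood is collected 2 h after dosing from the abdominal aorta into 3.8% citrate under pentobarbital. PRP is prepared at 300g for 5 min. ADP-induced aggregation is quantified as the 6-min absorbance AUC, given as % inhibition.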
# [6] = biological target: P2Y purinoceptor 12 (Homo sapiens, UniProt Q9H244); test: Displacement of [33P]2MeS-ADP from P2Y12 receptor (unknown origin) transfected in CHO cells after 30 mins by scintillation counting analysis; format: cell-based
# Procedure, shortened: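 P2Y12-expressing CHO cells (35 × 10³/sample) in PBS with 1 mM EDTA and 0.2% BSA are exposed to compound for 30 min. [³³P]2-MeS-ADP (0.16 nM) is then added for 15 min at 20 °C, in triplicate. Filtration separates free from bound ligand, followed by scintillation counting. Nonspecific binding uses 1 mM unlabeled ADP. IC50 comes from a four-parameter logistic fit with asymptotes fixed at 0 and 100. n = 2.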
# [7] = system: Rattus norvegicus; test: Ex vivo inhibition of platelet aggregation in Sprague-Dawley rat at 3 mg/kg, iv after 30 mins; format: functional; conditions: 0.5 h
# Procedure, shortened: (§3)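 Male Sprague−Dawley rats (250−300 g) receive compound iv. At 30 min, under pentobarbital anesthesia, blood is taken from the abdominal aorta into 3.8% citrate (1:9). PRP is prepared at 300g for 5 min. ADP-induced aggregation is measured, using the area under the absorbance curve over 6 min, and expressed as % inhibition.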
# [8] = system: Rattus norvegicus; test: Ex vivo inhibition of platelet aggregation in Sprague-Dawley rat at 10 mg/kg, po after 6 hrs; format: functional
# Procedure, shortened: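 Time-course study in Sprague−Dawley rats after a 10 mg/kg oral dose in glucose/Cremophor/glycofurol vehicle. Aortic citrated blood is sampled at intervals over the hours after dosing. PRP is prepared at 300g for 5 min. ADP-induced aggregation is measured as the 6-min absorbance AUC and reported as % inhibition.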
# [9] = system: Rattus norvegicus; test: Ex vivo inhibition of platelet aggregation in Sprague-Dawley rat at 1 mg/kg, iv after 30 mins; format: functional; conditions: 0.5 h; procedure, shortened: as §3
# [10] = system: Rattus norvegicus; test: Ex vivo inhibition of platelet aggregation in Sprague-Dawley rat at 10 mg/kg, po after 2 hrs; format: functional; conditions: for inhibition in vivo at 10 mg/kg: Rattus norvegicus, Sprague-Dawley, po, 2 h; for inhibition (INH): 10 mg/kg
# Procedure, shortened: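 Male Sprague−Dawley rats (250−300 g), 6 per batch, are dosed by stomach tube at 10 mL/kg of a 1 mg/mL solution in 5% glucose water containing 5% Cremophor and 3% glycofurol. At 2 h, aortic blood is drawn into 3.8% citrate (1:9) under pentobarbital. PRP is prepared at 300g for 5 min. ADP aggregation is read as the 6-min absorbance AUC and expressed as % inhibition.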
# [11] = system: Rattus norvegicus; test: Ex vivo inhibition of platelet aggregation in Sprague-Dawley rat at 10 mg/kg, iv after 30 mins; format: functional; conditions: 0.5 h; procedure, shortened: as §3
# [12] = (§4) Metabolic stability in rat liver microsomes assessed as compound metabolism after 20 mins incubation in presence of 1 mM NADPH; format: ADME; conditions: liver microsomes, read-out: Drug metabolism; procedure, shortened: as §2
# [13] = system: Hepatocyte; test: Intrinsic metabolic clearance in human hepatocytes measured per 10^6 cells after 24 hrs; format: ADME, cell-based
# Procedure, shortened: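 Human hepatocytes incubated with compound for 24 h to measure in vitro metabolism. Clearance reported in mL·h⁻¹·(10⁶ hepatocytes)⁻¹.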
# [14] = system: Hepatocyte; test: Intrinsic metabolic clearance in human hepatocytes measured assessed as CYP3A4 contribution per 10^6 cells after 24 hrs; format: ADME, cell-based
# [15] = Metabolic stability in mouse liver microsomes assessed as compound metabolism after 20 mins incubation in presence of 1 mM NADPH; format: ADME; conditions: read-out: Drug metabolism
# Procedure, shortened: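 Compound incubated with mouse hepatic microsomal fractions for 20 min with 1 mM NADPH. Read-out is % metabolism, meaning 100 minus % unchanged compound.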
# [16] = system: Liver microsome; test: as §1; format: ADME; conditions: microsomes, 20 min; procedure, shortened: as §2
# [17] = system: Liver microsome; test: as §4; format: ADME; conditions: microsomes, 20 min; procedure, shortened: as §2
# Sequence of P2Y purinoceptor 12 (Q9H244 whole entry): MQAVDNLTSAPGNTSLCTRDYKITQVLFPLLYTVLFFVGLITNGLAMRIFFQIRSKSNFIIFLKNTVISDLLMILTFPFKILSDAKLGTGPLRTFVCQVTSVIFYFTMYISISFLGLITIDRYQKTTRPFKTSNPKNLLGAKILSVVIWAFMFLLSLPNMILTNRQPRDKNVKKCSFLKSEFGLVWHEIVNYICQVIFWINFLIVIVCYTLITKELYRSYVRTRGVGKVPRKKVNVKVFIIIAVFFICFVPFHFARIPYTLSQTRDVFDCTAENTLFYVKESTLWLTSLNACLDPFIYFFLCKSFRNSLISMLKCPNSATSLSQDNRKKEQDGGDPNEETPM
SMILES,Activity [1],Activity [2],Papp [3] [×10⁻⁶ cm/s],metabolised at 20 min [4] [%],pIC50 [6],metabolised at 20 min [12] [%],other results
CCCC(=O)c1cnn(-c2ccc(N)nc2)c1C,Non-toxic,Non-toxic,,,,,
CCCSc1nc(N[C@@H]2C[C@H]2c2ccc(F)c(F)c2)c2nnn([C@@H]3C[C@H](OCCO)[C@@H](O)[C@H]3O)c2n1 [TICAGRELOR],,,7.5,20,,,ED50 [5]: 1.59 mg/kg
CCCC(=O)c1cnn(-c2ccc(NC(=O)c3cn(CC(=O)N4CCN(C)CC4)c4ccc(Cl)cc34)cc2)c1C,,,1.6,36,7.57,14,"inhibition in vivo at 3 mg/kg [7]: 70%; inhibition in vivo at 10 mg/kg ([8]; Rattus norvegicus, Sprague-Dawley, po, 6 h): 51%; inhibition in vivo at 1 mg/kg [9]: 53%; inhibition in vivo at 10 mg/kg [10]: 50%; inhibition in vivo at 10 mg/kg [11]: 86%"
CCCC(=O)c1cnn(-c2ccc(N)c(C(=O)O)c2)c1C,Non-toxic,Non-toxic,,,,,
COC(=O)[C@H](c1ccccc1Cl)N1CCc2sccc2C1 [CLOPIDOGREL],,,,,,,ED50 [5]: 2.6 mg/kg
CCCC(=O)c1cnn(-c2ccc(NC(=O)c3cn(CC(=O)N4CCN(C)CC4)c4ccc(C(F)(F)F)cc34)cc2)c1C,,,0.9,15,7.30,14,inhibition in vivo at 10 mg/kg [10]: 26%
CCCC(=O)c1cnn([C@H]2CC[C@H](NC(=O)c3cn(CC(=O)N4CCN(C)CC4)c4ccc(Cl)cc34)CC2)c1C,,,0.1,73,7.40,32,CLH [13]: 0.171 mL/h; Activity [14]: 64%; metabolised at 20 min [15]: 11%
"CCCC(=O)c1cnn(-c2ccc(NC(=O)c3cn(CC(=O)N4CCN5CCN(C)C(=O)C5C4)c4ccc(Cl)cc34)cc2)c1C (single isomer, unassigned; 103)",,,,,8.15,,permeability ([3]; Caco-2): 32 ×10⁻⁷ cm/s; Drug metabolism [16]: 52%; inhibition (INH) [10]: 46%; Drug metabolism [17]: 23%
CCCC(=O)c1cnn(-c2ccc(N)nn2)c1C,Non-toxic,Non-toxic,,,,,
CCCC(=O)c1cnn(-c2ccc(N)cc2)c1C,Toxic,Non-toxic,,,,,
CCCC(=O)c1cnn(C2CCN(NC(=O)c3cn(CC(=O)N4CCN(C)CC4)c4ccc(Cl)cc34)CC2)c1C,,,0.1,59,8.15,13,CLH [13]: 0.05 mL/h; ED50 [5]: 0.95 mg/kg; inhibition [5]: Dose-dependent effect; Activity [14]: 35%; metabolised at 20 min [15]: 3%
CCCC(=O)c1cnn(-c2ccc(NC(=O)c3cn(CC(=O)N4CCN(C)CC4)c4cc(F)c(Cl)cc34)cc2)c1C,,,1.1,31,7.32,21,inhibition [10]: inactive
CCCC(=O)c1cnn(-c2ccc3c(c2)OCCN3)c1C,Non-toxic,Non-toxic,,,,,
CCCC(=O)c1cnn(-c2ccc(NC(=O)c3cn(CC(=O)N4CCN(C)CC4)c4cc(C)c(Br)cc34)cc2)c1C,,,2.8,34,7.32,20,inhibition in vivo at 10 mg/kg [10]: 21%
CCCC(=O)c1cnn(-c2ccc(NC(=O)c3cn(CC(=O)N4CCN5CCN(C)C(=O)C5C4)c4ccc(Cl)cc34)cc2)c1C (racemic),,,3.6,50,8.10,,inhibition (INH) ([8]; 10 mg/kg): 39%; inhibition (INH) [10]: 80%; Drug metabolism [17]: 40%
CCCC(=O)c1cnn(-c2ccc(N)c(C(=O)N(C)C)c2)c1C,Toxic,Non-toxic,,,,,

# Reference: ChEMBL document CHEMBL3352233, “N-[6-(4-butanoyl-5-methyl-1H-pyrazol-1-yl)pyridazin-3-yl]-5-chloro-1-[2-(4-methylpiperazin-1-yl)-2-oxoethyl]-1H-indole-3-carboxamide (SAR216471), a novel intravenous and oral, reversible, and directly acting P2Y12 antagonist” (J Med Chem, 2014)
